Experiments:
[1] = Clearance in pooled human liver microsomes at 1 uM in presence of NADPH by LC-MS/MS method; format: ADME, microsome; settings: read-out: CLH
[2] = target: Sodium channel protein type 9 subunit alpha (Rattus norvegicus, UniProt O08562); assay: Inhibition of rat NaV1.7 by cell based whole cell voltage clamp method
In short: (§1)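 PatchXpress electrophysiology was run with a protocol giving about 20% channel inactivation. At least four concentrations at half-log spacing were applied one at a time, with washout, current recovery and holding voltage reset between each. Data were pooled from at least 10 cells, with 2–3 points per concentration, and fitted with a 4-parameter Hill curve to give one IC50.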

[3] = Clearance in pooled rat liver microsomes at 1 uM in presence of NADPH by LC-MS/MS method; format: ADME, microsome; settings: read-out: CLH
[4] = Apparent permeability in MDCK vector control cells at 5 uM; settings: dog
[5] = target: Sodium channel protein type 5 subunit alpha (Homo sapiens, UniProt Q14524); assay: Inhibition of human NaV1.5 expressed in […] cells at holding potential of -125 mV with test potentials to -10 mV by whole cell voltage clamp method; format: cell-based
Chain of Sodium channel protein type 5 subunit alpha (Q14524 whole entry): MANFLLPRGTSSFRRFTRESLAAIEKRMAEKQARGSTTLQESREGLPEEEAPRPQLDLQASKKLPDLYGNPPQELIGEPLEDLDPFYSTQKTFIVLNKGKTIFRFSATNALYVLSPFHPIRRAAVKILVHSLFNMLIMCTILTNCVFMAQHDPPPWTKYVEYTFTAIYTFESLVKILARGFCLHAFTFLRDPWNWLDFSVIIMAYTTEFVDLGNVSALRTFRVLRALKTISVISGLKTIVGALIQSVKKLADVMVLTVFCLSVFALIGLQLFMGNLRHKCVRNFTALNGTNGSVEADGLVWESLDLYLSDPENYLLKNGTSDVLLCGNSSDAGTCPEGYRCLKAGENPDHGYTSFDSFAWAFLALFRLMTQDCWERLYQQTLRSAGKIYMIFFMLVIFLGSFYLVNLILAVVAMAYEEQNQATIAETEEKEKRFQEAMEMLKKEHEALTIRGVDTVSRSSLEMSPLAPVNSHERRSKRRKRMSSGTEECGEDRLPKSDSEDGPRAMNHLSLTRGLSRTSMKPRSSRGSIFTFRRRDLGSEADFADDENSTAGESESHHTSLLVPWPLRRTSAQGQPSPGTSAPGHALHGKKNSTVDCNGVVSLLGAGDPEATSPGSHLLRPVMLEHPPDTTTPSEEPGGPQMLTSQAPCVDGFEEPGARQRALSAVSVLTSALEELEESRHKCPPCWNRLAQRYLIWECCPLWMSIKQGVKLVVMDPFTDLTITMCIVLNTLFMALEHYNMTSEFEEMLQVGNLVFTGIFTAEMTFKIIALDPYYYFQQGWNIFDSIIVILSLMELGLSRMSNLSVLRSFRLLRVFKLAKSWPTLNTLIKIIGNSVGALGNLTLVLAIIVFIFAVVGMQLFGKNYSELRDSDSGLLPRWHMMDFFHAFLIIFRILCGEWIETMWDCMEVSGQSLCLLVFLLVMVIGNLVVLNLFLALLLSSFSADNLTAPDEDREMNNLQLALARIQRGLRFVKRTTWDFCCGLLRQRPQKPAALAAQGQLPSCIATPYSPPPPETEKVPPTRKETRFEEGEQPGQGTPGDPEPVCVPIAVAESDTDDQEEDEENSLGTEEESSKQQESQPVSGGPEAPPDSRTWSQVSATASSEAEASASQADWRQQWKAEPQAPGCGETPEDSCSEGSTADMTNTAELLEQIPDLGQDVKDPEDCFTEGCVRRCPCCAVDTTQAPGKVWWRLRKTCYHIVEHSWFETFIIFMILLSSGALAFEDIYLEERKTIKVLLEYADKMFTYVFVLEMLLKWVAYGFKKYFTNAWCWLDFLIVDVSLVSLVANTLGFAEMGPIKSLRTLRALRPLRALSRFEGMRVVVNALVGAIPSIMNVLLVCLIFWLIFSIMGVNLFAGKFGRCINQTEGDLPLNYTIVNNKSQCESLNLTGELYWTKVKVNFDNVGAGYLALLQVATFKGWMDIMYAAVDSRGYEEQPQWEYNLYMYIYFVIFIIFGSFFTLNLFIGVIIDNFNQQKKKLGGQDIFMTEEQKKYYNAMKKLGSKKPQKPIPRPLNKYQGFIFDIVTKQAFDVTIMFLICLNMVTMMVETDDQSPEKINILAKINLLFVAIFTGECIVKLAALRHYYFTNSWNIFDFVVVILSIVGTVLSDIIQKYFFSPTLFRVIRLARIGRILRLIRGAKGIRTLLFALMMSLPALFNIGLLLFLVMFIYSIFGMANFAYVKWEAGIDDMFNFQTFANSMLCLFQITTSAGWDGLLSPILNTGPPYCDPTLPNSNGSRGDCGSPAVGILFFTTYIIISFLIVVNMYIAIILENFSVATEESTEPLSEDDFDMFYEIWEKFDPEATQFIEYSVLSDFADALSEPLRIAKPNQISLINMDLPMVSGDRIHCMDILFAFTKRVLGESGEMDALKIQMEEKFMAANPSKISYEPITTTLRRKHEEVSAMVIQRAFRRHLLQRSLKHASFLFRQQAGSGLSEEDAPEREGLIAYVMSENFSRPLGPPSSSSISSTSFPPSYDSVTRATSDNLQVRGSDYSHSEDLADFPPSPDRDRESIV

[6] = target: T1, Sodium channel protein type 9 subunit alpha (Homo sapiens, UniProt Q15858); assay: Inhibition of human NaV1.7 expressed in HEK293 cells at holding potential of -125 mV with test potentials to -10 mV by whole cell voltage clamp method; format: cell-based
[7] = Dissociation constant, pKa of the compound; format: physicochemical
[8] = Clearance in rat at 0.5 mg/kg, iv by LC-MS/MS method; format: ADME, organism-based; settings: in vivo
In short: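 Male rats got 0.5 mg/kg IV as a DMSO solution. Unbound clearance was taken as rat clearance divided by the unbound fraction from equilibrium dialysis.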

Rattus norvegicus = assay: Unbound clearance in rat at 0.5 mg/kg, iv by LC-MS/MS method; format: ADME, organism-based; settings: in vivo
In short: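 Male rats given 0.5 mg/kg intravenously as a solution in DMSO. Unbound clearance was calculated as rat clearance divided by unbound fraction, with unbound fraction determined by equilibrium dialysis.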

[9] = target: T1, Sodium channel protein type 9 subunit alpha; assay: Displacement of (P)-1-(30-chloro-2-fluoro-5,50-dimethoxy-[1,10biphenyl]-4-yl)-N-(isoxazol-3-yl)-2-oxo-1,2-dihydroquinoline-6-sulfonamide[50-methoxy-C3H3] from human NaV1.7 expressed in HEK293 cell membranes incubated for 1 hr by beta counting method
In short: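 Human NaV1.7 radioligand displacement using the tritiated 5'-methoxy-labelled dihydroquinoline sulfonamide ligand, which binds the VSDIV pocket.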

Homo sapiens = organism: Homo sapiens; assay: Selectivity index, ratio of IC50 for human NaV1.5 expressed in […] cells to IC50 for human NaV1.7 expressed in HEK293 cells; format: cell-based
[10] = target: Sodium channel protein type 9 subunit alpha (Mus musculus, UniProt Q62205); assay: Inhibition of mouse NaV1.7 by whole cell voltage clamp method; in short: as §1
Chain of Sodium channel protein type 9 subunit alpha (Mus musculus, UniProt Q62205) (Q62205 whole entry): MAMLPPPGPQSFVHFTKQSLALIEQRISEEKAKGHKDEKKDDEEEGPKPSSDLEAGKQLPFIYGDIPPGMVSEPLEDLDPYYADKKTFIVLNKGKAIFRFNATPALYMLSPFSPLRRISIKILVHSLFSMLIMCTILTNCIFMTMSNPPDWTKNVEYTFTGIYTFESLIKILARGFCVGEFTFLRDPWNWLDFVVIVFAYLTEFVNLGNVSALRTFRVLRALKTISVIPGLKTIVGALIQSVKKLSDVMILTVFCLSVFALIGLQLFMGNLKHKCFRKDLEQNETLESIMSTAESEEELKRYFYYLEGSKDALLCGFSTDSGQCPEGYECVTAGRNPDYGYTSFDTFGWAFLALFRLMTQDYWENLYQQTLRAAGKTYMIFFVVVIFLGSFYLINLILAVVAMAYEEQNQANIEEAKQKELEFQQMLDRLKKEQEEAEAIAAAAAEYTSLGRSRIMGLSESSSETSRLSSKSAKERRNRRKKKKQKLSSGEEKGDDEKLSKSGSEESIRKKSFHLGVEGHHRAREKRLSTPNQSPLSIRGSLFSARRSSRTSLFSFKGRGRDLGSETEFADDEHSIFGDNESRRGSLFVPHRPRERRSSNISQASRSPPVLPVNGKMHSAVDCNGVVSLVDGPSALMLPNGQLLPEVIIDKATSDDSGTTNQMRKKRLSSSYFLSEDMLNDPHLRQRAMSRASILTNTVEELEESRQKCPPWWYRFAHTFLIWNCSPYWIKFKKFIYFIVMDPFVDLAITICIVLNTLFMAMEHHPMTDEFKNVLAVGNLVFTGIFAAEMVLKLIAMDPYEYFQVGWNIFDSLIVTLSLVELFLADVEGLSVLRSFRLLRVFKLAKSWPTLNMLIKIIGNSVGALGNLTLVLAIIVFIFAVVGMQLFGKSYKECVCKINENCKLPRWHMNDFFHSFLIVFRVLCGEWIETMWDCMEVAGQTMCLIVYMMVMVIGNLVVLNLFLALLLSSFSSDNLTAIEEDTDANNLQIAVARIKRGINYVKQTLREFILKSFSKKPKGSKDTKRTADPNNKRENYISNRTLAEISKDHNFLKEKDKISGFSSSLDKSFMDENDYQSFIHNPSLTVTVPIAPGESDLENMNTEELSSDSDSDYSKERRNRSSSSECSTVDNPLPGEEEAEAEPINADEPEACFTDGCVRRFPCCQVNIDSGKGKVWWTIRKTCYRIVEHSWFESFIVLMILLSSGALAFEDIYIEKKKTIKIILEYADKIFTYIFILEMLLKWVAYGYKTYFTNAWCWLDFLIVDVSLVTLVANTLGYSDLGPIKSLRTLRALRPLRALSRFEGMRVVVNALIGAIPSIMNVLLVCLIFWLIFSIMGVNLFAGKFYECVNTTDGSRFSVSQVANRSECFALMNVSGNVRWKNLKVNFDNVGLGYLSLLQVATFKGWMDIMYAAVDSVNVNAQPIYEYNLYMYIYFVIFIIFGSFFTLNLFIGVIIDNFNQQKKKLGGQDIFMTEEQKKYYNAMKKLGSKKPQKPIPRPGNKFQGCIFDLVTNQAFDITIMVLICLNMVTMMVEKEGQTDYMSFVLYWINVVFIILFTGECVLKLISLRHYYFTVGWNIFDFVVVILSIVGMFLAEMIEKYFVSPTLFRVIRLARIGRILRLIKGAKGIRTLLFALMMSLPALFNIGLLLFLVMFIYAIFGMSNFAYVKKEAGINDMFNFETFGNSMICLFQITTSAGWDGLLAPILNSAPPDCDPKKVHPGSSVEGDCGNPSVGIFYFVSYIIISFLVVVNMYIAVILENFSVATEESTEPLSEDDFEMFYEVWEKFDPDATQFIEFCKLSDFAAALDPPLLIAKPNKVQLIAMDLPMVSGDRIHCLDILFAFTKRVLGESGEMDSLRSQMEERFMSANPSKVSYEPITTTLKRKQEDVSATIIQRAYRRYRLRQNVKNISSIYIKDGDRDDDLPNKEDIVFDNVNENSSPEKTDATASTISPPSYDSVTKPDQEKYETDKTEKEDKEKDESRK

[11] = Inhibition of cynomolgus monkey NaV1.7 by whole cell voltage clamp method; settings: Macaca fascicularis; in short: as §1

SMILES	microsomal CLint at 1 µM [1] [µL/min/mg]	IC50 [2] [nM]	microsomal CLint at 1 µM [3] [µL/min/mg]	Papp at 5 µM [4] [×10⁻⁶ cm/s]	IC50 [6] [nM]	pKa [7]	clearance [8] [mL/min/kg]	CL free (Rattus norvegicus) [mL/min/kg]	IC50 [9] [nM]	IC50 [10] [nM]	IC50 [11] [nM]	IC50 [5] [nM]	Ratio IC50 (Homo sapiens)
N#Cc1cc(C(F)(F)F)ccc1N1CCOc2cc(S(=O)(=O)Nc3nccs3)cc(F)c21	< 14	560	< 14	26	–	–	–	–	–	–	–	650	–
COc1cc(C#N)ccc1N1CCOc2cc(S(=O)(=O)Nc3nccs3)ccc21	36	850	22	20	250	–	14	883	–	–	–	14000	56
N#Cc1cc(C(F)(F)F)ccc1N1CCOc2cc(S(=O)(=O)Nc3ncco3)ccc21	15	–	< 14	6.4	–	–	–	–	–	–	–	–	–
COc1cc(C(F)(F)F)ccc1N1CCOc2cc(S(=O)(=O)Nc3nccs3)ccc21	30	390	53	–	–	–	–	667	–	–	–	–	–
COc1ccccc1N1CCOc2cc(S(=O)(=O)Nc3nccs3)ccc21	68	1600	297	28	–	–	–	–	–	–	–	> 30000	> 79
Cn1nccc1-c1ccccc1Oc1ccc(S(=O)(=O)Nc2nccs2)cc1C#N	–	4200	–	–	–	–	–	–	–	130	20	–	–
COc1cc(F)ccc1N1CCOc2cc(S(=O)(=O)Nc3nccs3)ccc21	110	880	> 399	36	280	–	–	–	–	–	–	> 30000	> 100
N#Cc1cc(C(F)(F)F)ccc1N1CCOc2cc(S(=O)(=O)Nc3ccno3)ccc21	32	–	< 14	< 1	–	–	–	–	–	–	–	–	–
N#Cc1cc(C(F)(F)F)ccc1N1CCOc2c1ccc(S(=O)(=O)Nc1nccs1)c2F	< 14	1700	< 14	38	–	–	–	–	–	–	–	2100	–
N#Cc1cc(C(F)(F)F)ccc1N1CCOc2cc(S(=O)(=O)Nc3nccs3)c(Cl)cc21	22	50	21	27	390	–	–	–	20	100	300	610	–

The next lines start with results.

microsomal CLint at 1 µM [1] [µL/min/mg]	IC50 [2] [nM]	microsomal CLint at 1 µM [3] [µL/min/mg]	Papp at 5 µM [4] [×10⁻⁶ cm/s]	IC50 [6] [nM]	pKa [7]	clearance [8] [mL/min/kg]	CL free (Rattus norvegicus) [mL/min/kg]	IC50 [9] [nM]	IC50 [10] [nM]	IC50 [11] [nM]	SMILES	IC50 [5] [nM]	Ratio IC50 (Homo sapiens)
55	–	< 14	39	–	–	–	–	–	–	–	N#Cc1cc(C(F)(F)F)ccc1N1CCOc2cc(S(=O)(=O)Nc3cscn3)ccc21	–	–
< 14	–	34	1.6	90	3.8	10.7	1180	21	–	–	N#Cc1cc(C(F)(F)F)ccc1N1CCOc2cc(S(=O)(=O)Nc3ncns3)ccc21	–	–
–	> 30000	–	1.3	90	–	28.3	667	–	4300	100	O=S(=O)(Nc1ccncn1)c1ccc2c(-c3ccc(C(F)(F)F)cc3C3=CCNCC3)cccc2c1	> 30000	> 330
–	> 30000	–	1	–	–	43.3	233	–	–	–	O=S(=O)(Nc1ccncn1)c1ccc2c(c1)OCCN2c1ccc(C(F)(F)F)cc1C1=CCNCC1	1500	11
< 14	1100	< 14	22	–	7	5.5	517	–	–	–	N#Cc1cc(C(F)(F)F)ccc1N1CCOc2cc(S(=O)(=O)Nc3nccs3)ccc21	1500	8
< 14	3000	< 14	9.7	–	5.8	2.83	120	–	–	–	N#Cc1cc(C(F)(F)F)ccc1N1CCOc2cc(S(=O)(=O)Nc3ccncn3)ccc21	4600	10

— ChEMBL document CHEMBL4052683, “The discovery of benzoxazine sulfonamide inhibitors of NaV1.7: Tools that bridge efficacy and target engagement” (Bioorg Med Chem Lett, 2017)
